A word on the inhibition: it is the relative decrease from the control value, in per cent. A low value points to little suppression.

In experiment [1] the target is Tyrosine-protein kinase JAK1 (Homo sapiens) (UniProt P23458). Description: Inhibition of JAK1 JH2 pseudokinase domain at 1 uM. An outline of the steps: (§1)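 Single-concentration screen on the Ambit KINOMEscan platform, run against a panel of 250–400 kinases. Per-kinase inhibition was also summarized as S(90), the fraction of kinases inhibited by more than 90%.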
Experiment [2] deals with Mitogen-activated protein kinase kinase kinase 1 (Homo sapiens) (UniProt Q13233). Description: Inhibition of MAP3K1 at 1 uM.
The target of experiment [3] is Maternal embryonic leucine zipper kinase (Homo sapiens) (UniProt Q14680). Put plainly: Inhibition of MELK at 1 uM. An outline of the steps: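 Kinase-panel screen using KINOMEscan technology, with 250–400 kinases per panel. Each compound was tested at a single concentration, and inhibition of each kinase was recorded. Selectivity was summarised as S(90), the fraction of kinases inhibited by more than 90%.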

Experiment [4] addresses Serine/threonine-protein kinase Nek7 (Homo sapiens) (UniProt Q8TDX7). Description: Inhibition of NEK7 at 1 uM.
The target in experiment [5] is Serine/threonine-protein kinase NIM1 (Homo sapiens) (UniProt Q8IY84). Put plainly: Inhibition of NIM1 at 1 uM.
The target of experiment [6] is Ribosomal protein S6 kinase alpha-4 (Homo sapiens) (UniProt O75676). Description: Inhibition of RPS6KA4 N-terminal domain1 at 1 uM.
The target of experiment [7] is Serine/threonine-protein kinase SIK2 (Homo sapiens) (UniProt Q9H0K1). Put plainly: Inhibition of SIK2 at 1 uM.
The target of experiment [8] is Non-receptor tyrosine-protein kinase TYK2 (Homo sapiens) (UniProt P29597). Put plainly: Inhibition of TYK2 JH2 pseudokinase domain at 1 uM.
In experiment [9] the target is AP2-associated protein kinase 1 (Homo sapiens) (UniProt Q2M2I8). Description: Inhibition of AAK1 at 1 uM. Summed up: (§2)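 Ambit KINOMEscan screen at a single concentration across a 250–400 kinase panel, recorded as percent inhibition. Selectivity was expressed as S(90), the fraction of kinases inhibited >90%.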
The target in experiment [10] is Activin receptor type-2A (Homo sapiens) (UniProt P27037). Put plainly: Inhibition of ACVR2A at 1 uM. Summed up: as §2
Experiment [11] addresses T1, Ankyrin repeat and protein kinase domain-containing protein 1 (Homo sapiens) (UniProt Q8NFD2).
T1 sequence (whole entry): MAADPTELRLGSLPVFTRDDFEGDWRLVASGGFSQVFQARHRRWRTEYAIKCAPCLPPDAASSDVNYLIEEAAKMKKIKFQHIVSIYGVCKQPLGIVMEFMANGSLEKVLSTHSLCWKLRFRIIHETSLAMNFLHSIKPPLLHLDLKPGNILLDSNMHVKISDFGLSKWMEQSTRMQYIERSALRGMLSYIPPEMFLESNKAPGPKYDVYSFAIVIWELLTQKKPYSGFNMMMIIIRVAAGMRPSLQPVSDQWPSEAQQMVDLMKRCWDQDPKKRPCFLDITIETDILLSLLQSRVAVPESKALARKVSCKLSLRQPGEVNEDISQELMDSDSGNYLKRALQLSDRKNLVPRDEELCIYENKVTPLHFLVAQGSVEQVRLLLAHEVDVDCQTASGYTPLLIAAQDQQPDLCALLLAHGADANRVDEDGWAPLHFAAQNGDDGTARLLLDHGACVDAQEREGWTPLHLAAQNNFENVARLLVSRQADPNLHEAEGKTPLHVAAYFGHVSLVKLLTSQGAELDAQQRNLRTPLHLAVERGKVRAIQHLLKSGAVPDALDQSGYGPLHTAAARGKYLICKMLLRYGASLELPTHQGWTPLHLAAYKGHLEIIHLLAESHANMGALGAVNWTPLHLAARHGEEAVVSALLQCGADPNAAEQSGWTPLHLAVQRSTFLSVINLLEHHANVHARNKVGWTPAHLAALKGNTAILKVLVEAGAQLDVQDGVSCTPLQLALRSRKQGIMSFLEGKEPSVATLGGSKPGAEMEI
Put plainly: Inhibition of ANKK1 at 1 uM.

Experiment [12] addresses Dual specificity protein kinase CLK1 (Homo sapiens) (UniProt P49759). Description: Inhibition of CLK1 at 1 uM. Summed up: as §2
The target of experiment [13] is Casein kinase I isoform delta (Homo sapiens) (UniProt P48730). Description: Inhibition of CSNK1D at 1 uM. An outline of the steps: (§3)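 Single-concentration screen using Ambit Bioscience KINOMEscan technology across a panel of 250–400 kinases. Per-kinase inhibition from this screen was summarized as S(90), the fraction of kinases inhibited by more than 90%.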
In experiment [14] the target is Receptor tyrosine-protein kinase erbB-2 (Homo sapiens) (UniProt P04626). Description: Inhibition of ERBB2 at 1 uM. Summed up: as §3
The test system of experiment [15] is T2, Receptor-type tyrosine-protein kinase FLT3 (Homo sapiens), P36888 [N841I].
T2 sequence (whole entry): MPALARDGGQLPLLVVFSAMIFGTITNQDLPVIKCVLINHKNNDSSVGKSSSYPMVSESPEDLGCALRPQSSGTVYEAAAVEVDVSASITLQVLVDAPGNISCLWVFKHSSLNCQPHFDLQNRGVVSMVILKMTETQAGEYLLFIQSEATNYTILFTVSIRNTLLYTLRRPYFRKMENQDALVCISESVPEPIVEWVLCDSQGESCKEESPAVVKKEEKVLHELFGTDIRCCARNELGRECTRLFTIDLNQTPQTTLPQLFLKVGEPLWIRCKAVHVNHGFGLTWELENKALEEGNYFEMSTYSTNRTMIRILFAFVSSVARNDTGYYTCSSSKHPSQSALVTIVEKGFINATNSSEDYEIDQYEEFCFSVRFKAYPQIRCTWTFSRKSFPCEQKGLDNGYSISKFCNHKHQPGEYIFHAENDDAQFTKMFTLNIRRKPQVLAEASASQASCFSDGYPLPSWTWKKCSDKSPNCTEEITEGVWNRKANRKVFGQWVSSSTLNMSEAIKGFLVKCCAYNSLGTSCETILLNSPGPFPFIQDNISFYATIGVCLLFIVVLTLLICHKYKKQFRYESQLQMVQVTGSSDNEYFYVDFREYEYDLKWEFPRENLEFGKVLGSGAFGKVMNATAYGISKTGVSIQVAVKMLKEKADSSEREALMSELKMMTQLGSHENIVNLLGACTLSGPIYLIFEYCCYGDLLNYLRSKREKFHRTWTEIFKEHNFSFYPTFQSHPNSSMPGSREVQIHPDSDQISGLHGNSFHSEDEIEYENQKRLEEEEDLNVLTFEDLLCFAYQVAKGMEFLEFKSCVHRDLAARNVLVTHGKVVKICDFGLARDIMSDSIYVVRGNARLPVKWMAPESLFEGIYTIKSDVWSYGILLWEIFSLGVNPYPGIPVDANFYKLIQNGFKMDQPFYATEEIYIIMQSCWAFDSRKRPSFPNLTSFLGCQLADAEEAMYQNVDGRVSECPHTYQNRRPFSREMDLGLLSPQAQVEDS
Put plainly: Inhibition of FLT3 N841I mutant at 1 uM. An outline of the steps: as §1

Experiment [16] deals with G protein-coupled receptor kinase 4 (Homo sapiens) (UniProt P32298). Put plainly: Inhibition of GRK4 at 1 uM.

Sequence of Mitogen-activated protein kinase kinase kinase 1 (Homo sapiens) (Q13233 whole entry): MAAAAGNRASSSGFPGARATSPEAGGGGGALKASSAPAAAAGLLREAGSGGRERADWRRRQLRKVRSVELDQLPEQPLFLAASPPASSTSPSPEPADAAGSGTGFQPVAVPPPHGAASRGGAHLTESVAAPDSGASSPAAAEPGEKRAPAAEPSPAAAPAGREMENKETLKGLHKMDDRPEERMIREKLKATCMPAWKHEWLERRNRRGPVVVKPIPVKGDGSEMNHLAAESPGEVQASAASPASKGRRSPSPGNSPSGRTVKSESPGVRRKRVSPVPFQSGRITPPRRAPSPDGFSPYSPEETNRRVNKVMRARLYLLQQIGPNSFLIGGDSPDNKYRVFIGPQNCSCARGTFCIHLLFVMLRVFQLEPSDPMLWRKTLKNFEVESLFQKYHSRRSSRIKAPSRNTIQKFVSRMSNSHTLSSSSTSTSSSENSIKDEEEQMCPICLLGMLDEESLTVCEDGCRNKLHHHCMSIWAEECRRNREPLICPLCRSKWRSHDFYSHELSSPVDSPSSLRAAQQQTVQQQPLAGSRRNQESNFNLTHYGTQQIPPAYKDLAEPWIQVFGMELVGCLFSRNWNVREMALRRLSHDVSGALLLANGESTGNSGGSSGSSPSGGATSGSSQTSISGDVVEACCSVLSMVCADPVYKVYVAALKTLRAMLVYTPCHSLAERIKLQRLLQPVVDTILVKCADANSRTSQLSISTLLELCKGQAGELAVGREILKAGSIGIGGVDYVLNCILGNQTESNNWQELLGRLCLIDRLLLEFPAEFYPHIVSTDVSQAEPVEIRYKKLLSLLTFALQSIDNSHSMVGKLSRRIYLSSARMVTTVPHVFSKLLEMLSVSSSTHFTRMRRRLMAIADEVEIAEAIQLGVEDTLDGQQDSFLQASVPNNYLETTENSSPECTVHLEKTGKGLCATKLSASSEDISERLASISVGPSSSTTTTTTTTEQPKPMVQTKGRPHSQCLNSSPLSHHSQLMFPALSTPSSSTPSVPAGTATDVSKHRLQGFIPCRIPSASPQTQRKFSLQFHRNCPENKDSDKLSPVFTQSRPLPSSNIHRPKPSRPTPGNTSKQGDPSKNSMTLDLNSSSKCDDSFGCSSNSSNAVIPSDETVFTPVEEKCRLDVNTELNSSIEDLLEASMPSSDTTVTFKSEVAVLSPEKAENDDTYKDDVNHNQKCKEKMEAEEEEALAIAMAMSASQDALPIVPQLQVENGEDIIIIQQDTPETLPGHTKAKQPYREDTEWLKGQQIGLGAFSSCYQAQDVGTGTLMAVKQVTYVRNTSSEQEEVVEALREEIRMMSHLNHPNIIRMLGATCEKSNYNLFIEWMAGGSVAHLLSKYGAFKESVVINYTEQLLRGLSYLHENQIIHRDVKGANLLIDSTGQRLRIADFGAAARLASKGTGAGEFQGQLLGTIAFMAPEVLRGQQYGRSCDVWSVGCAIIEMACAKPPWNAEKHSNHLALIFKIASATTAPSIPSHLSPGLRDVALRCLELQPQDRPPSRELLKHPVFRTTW
Sequence of Tyrosine-protein kinase JAK1 (Homo sapiens) (P23458 whole entry, the tested form may be a part): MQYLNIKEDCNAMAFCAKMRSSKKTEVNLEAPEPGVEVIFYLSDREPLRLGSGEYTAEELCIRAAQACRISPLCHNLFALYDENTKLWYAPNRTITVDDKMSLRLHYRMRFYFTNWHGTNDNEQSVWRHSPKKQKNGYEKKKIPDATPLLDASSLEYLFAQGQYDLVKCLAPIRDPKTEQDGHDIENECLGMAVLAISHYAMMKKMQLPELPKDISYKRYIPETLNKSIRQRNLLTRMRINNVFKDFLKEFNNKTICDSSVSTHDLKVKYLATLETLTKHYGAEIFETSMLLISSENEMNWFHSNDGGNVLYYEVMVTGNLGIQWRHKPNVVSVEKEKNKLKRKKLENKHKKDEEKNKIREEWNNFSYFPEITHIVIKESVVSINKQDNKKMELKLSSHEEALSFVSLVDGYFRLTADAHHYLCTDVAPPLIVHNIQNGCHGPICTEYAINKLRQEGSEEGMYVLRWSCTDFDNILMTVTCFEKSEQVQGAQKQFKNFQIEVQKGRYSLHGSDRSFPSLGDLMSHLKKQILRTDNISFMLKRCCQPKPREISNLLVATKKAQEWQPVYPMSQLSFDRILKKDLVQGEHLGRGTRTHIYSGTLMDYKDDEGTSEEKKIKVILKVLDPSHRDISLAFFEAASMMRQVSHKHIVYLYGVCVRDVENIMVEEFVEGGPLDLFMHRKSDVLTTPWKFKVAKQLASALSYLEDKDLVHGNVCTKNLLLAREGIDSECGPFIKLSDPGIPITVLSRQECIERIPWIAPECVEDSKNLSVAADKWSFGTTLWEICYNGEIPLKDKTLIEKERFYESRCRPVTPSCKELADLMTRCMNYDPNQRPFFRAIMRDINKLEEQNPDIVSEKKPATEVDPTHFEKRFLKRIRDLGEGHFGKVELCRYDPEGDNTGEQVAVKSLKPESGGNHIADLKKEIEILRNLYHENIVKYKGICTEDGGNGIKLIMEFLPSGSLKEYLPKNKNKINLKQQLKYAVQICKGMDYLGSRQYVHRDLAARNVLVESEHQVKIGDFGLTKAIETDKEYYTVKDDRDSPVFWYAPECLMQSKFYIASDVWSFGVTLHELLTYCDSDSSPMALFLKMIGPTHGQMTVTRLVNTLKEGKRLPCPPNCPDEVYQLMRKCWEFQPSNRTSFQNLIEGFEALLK
Sequence of Dual specificity protein kinase CLK1 (Homo sapiens) (P49759 whole entry, looked up, canonical isoform): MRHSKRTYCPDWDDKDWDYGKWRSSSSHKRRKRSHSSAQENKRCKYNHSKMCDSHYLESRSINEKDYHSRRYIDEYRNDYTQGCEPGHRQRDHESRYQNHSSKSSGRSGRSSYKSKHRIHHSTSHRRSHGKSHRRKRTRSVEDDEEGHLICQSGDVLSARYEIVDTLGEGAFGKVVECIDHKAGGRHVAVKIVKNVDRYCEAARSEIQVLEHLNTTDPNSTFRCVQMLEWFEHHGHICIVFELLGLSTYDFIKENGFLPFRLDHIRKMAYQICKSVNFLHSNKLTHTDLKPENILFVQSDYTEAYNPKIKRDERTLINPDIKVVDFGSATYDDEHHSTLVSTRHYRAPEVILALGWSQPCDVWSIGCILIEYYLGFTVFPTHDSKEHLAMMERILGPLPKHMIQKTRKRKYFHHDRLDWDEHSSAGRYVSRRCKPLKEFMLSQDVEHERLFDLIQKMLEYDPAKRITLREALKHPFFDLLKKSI
Sequence of Casein kinase I isoform delta (Homo sapiens) (P48730 whole entry, looked up, canonical isoform): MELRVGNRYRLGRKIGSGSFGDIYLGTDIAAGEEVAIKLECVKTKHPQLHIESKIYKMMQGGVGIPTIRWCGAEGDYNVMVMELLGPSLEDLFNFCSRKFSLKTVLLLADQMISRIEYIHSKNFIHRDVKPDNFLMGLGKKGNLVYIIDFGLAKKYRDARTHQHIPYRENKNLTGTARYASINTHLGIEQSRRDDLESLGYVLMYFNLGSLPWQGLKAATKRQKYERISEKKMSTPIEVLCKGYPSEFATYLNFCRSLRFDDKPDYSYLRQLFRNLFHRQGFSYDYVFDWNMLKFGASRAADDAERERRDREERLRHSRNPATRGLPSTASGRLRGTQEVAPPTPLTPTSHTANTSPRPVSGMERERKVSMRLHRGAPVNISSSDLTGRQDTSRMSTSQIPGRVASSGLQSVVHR
Sequence of Receptor tyrosine-protein kinase erbB-2 (Homo sapiens) (P04626 whole entry): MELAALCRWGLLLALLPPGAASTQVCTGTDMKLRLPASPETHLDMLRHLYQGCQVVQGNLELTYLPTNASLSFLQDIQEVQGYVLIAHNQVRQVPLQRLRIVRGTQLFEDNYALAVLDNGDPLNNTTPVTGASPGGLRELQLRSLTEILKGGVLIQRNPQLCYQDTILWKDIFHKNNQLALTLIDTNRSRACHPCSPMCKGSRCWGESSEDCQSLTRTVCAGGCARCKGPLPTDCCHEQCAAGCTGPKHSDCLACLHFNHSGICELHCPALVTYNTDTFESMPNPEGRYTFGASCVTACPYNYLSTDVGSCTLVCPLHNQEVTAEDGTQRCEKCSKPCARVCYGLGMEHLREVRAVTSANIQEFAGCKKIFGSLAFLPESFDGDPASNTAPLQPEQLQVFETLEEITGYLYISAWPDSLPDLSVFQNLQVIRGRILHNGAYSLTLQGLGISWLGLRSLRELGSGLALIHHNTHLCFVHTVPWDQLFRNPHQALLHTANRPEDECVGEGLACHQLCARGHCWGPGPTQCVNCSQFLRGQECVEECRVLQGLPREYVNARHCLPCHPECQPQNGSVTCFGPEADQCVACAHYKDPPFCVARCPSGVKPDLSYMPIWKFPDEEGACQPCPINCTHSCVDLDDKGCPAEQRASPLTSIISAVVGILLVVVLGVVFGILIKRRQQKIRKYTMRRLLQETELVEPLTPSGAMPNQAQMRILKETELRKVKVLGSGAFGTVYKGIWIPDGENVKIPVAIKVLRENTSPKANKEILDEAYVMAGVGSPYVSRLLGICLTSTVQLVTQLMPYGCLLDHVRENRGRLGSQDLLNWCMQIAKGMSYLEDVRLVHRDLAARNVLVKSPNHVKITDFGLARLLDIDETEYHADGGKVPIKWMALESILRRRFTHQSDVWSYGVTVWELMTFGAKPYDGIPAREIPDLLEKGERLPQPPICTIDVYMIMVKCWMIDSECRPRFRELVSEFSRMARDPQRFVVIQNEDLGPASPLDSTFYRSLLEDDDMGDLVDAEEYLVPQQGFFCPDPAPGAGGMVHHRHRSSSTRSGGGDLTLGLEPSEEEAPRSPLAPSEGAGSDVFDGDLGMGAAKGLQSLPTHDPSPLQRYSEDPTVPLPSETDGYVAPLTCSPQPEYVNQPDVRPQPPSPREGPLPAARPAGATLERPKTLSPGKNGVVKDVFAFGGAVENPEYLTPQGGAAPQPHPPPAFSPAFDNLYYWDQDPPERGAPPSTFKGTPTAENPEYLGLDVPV

As for `CN1CCN(c2ccc(-c3cnc4c(c3)N(Cc3cc(F)ccc3F)CCN4)cn2)CC1`, the inhibition in experiment [1], in experiment [2], in experiment [3], in experiment [4], in experiment [5] and in [6] was less than 50% in each case. Further, the inhibition in experiment [7], in experiment [8], in experiment [9], in experiment [10], in [11] and in experiment [12] was less than 50% each time. Also, the inhibition in [13] was less than 50%; in experiment [14] it was less than 50%; in [15], 84.6%; in experiment [16], less than 50%.

For the origin of these results see ChEMBL document CHEMBL1165965, “Synthesis and structure-activity relationships of 1,2,3,4-tetrahydropyrido[2,3-b]pyrazines as potent and selective inhibitors of the anaplastic lymphoma kinase” (Bioorg Med Chem, 2010).
